Positions of bridges follow the written chain, without caps; N, C: chain ends. Residues, ends and D or L forms follow the SMILES beside them.
Molecular target: Sodium channel protein type 5 subunit alpha (Homo sapiens, UniProt Q14524)
Assay: Inhibition of human Nav1.5 expressed in HEK293 cells assessed as inward peak current by ion-works quattro patch clamp electrophysiology method
Assay type: cell-based
Summary of the method: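 Stable HEK293 line expressing human NaV1.5, recorded by population patch clamp on the IonWorks Quattro.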

Sequence of Sodium channel protein type 5 subunit alpha (Q14524 whole entry): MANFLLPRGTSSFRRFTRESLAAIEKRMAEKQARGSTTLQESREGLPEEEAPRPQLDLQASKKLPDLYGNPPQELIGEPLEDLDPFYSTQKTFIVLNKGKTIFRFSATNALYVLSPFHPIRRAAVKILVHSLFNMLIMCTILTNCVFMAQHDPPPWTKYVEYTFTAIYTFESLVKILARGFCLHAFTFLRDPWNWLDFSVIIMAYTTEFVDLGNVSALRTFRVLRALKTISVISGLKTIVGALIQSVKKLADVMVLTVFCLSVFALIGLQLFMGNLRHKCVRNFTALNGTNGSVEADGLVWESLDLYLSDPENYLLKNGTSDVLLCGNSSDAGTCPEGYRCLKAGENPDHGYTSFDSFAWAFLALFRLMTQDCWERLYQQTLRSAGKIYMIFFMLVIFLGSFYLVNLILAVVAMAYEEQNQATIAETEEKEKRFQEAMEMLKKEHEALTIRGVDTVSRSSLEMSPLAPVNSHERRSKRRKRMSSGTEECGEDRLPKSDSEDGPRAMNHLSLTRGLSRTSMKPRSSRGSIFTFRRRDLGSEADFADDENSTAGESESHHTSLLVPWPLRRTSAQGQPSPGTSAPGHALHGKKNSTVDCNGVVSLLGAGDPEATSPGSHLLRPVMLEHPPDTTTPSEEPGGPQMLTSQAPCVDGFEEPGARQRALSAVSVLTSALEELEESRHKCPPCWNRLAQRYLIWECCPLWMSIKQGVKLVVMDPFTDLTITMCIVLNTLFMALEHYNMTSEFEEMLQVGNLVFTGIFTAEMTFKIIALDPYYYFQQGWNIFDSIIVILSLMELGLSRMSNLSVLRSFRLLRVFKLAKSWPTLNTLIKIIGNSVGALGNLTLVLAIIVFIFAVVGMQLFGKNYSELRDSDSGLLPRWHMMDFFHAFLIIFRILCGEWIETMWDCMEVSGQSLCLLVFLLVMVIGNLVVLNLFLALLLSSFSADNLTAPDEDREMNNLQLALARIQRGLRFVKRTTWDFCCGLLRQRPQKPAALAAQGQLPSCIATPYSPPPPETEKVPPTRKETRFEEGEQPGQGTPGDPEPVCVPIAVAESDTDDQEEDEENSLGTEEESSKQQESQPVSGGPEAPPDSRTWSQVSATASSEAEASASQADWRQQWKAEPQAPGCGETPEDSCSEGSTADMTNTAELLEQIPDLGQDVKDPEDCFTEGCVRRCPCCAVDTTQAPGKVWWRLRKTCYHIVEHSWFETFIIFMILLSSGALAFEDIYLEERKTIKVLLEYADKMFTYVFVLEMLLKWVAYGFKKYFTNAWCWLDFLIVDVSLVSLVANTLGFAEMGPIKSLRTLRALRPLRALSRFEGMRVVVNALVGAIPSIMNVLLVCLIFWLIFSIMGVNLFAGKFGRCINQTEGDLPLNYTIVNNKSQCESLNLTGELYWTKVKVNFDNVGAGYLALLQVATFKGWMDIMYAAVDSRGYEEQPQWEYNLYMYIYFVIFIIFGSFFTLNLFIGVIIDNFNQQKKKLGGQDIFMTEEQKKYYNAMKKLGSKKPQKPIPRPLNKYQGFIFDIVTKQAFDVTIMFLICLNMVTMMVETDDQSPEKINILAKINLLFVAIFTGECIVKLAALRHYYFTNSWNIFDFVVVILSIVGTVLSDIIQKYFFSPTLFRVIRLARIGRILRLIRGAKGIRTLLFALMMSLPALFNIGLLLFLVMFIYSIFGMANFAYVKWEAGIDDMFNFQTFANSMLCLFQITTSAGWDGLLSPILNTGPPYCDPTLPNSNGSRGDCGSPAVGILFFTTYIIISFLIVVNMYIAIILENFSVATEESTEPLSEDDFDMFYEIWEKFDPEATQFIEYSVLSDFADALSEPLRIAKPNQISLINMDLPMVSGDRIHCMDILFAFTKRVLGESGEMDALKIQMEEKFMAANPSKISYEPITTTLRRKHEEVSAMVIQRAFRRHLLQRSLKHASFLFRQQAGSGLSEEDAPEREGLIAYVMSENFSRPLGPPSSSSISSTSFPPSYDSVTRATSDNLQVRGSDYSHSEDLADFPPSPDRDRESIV

Compound	IC50
CC[C@H](C)[C@@H]1NC(=O)[C@@H]2CSSC[C@@H]3NC(=O)[C@H](C(C)C)NC(=O)[C@H](CC(C)C)NC(=O)[C@H](CC(N)=O)NC(=O)[C@@H]4CCCN4C(=O)[C@H](CCCNC(=N)N)NC(=O)[C@H](CSSC[C@H](NC(=O)[C@@H](N)CC(=O)O)C(=O)N[C@@H](CC(C)C)C(=O)NCC(=O)N[C@@H](Cc4ccccc4)C(=O)N[C@@H](CCSC)C(=O)N[C@@H](CCCNC(=N)N)C(=O)N[C@@H](CCCCN)C(=O)N2)NC(=O)[C@H](CSSC[C@@H](C(=O)N[C@@H](CCCCN)C(=O)N[C@@H](Cc2ccc(O)cc2)C(=O)N[C@H](C(=O)N[C@@H](Cc2ccccc2)C(N)=O)C(C)C)NC(=O)[C@H](Cc2c[nH]c4ccccc24)NC(=O)[C@H](CCCCN)NC(=O)[C@H](CCCCN)NC(=O)[C@H]([C@@H](C)O)NC(=O)[C@H](CCCNC(=N)N)NC(=O)[C@H](CO)NC3=O)NC(=O)[C@H](CCCCN)NC(=O)[C@H](CC(=O)O)NC(=O)[C@H](CC(N)=O)NC(=O)[C@H](CC(=O)O)NC(=O)[C@@H]2CCCN2C1=O (H-DCLGFMRKCIPDNDKCCRPNLVCSRTKKWCKYVF-NH2; disulfide 2-17, 9-23, 16-30)	> 5 µM
CC[C@H](C)[C@@H]1NC(=O)[C@@H]2CSSC[C@@H]3NC(=O)[C@H](C(C)C)NC(=O)[C@H](CC(C)C)NC(=O)[C@H](CC(N)=O)NC(=O)[C@@H]4CCCN4C(=O)[C@H](CCCNC(=N)N)NC(=O)[C@H](CSSC[C@H](NC(=O)[C@@H](N)CC(=O)O)C(=O)N[C@@H](CC(C)C)C(=O)NCC(=O)N[C@@H](Cc4ccccc4)C(=O)N[C@@H](CCSC)C(=O)N[C@@H](CCCNC(=N)N)C(=O)N[C@@H](CCCCN)C(=O)N2)NC(=O)[C@H](CSSC[C@@H](C(=O)N[C@@H](CCCCN)C(=O)N[C@@H](Cc2ccc(O)cc2)C(=O)N[C@H](C(=O)N[C@@H](Cc2ccccc2)C(=O)N[C@@H](CCCCN)C(N)=O)C(C)C)NC(=O)[C@H](Cc2c[nH]c4ccccc24)NC(=O)[C@H](CCCCN)NC(=O)[C@H](Cc2cnc[nH]2)NC(=O)[C@H]([C@@H](C)O)NC(=O)[C@H](CCCNC(=N)N)NC(=O)[C@H](CO)NC3=O)NC(=O)[C@H](CCCCN)NC(=O)[C@H](CC(=O)O)NC(=O)[C@H](CC(N)=O)NC(=O)[C@H](CC(=O)O)NC(=O)[C@@H]2CCCN2C1=O	> 5 µM
CC[C@H](C)[C@@H]1NC(=O)[C@@H]2CSSC[C@@H]3NC(=O)[C@H](C(C)C)NC(=O)[C@H](CC(C)C)NC(=O)[C@H](CC(N)=O)NC(=O)[C@@H]4CCCN4C(=O)[C@H](CCCNC(=N)N)NC(=O)[C@H](CSSC[C@H](NC(=O)[C@@H](N)CC(=O)O)C(=O)N[C@@H](CC(C)C)C(=O)NCC(=O)N[C@@H](Cc4ccccc4)C(=O)N[C@@H](CCSC)C(=O)N[C@@H](CCCNC(=N)N)C(=O)N[C@@H](CCCCN)C(=O)N2)NC(=O)[C@H](CSSC[C@@H](C(=O)N[C@@H](CCCCN)C(=O)N[C@@H](Cc2ccc(O)cc2)C(=O)N[C@@H](CCCNC(=N)N)C(=O)N[C@@H](Cc2ccccc2)C(N)=O)NC(=O)[C@H](Cc2c[nH]c4ccccc24)NC(=O)[C@H](CCCCN)NC(=O)[C@H](Cc2cnc[nH]2)NC(=O)[C@H]([C@@H](C)O)NC(=O)[C@H](CCCNC(=N)N)NC(=O)[C@H](CO)NC3=O)NC(=O)[C@H](CCCCN)NC(=O)[C@H](CC(=O)O)NC(=O)[C@H](CC(N)=O)NC(=O)[C@H](CC(=O)O)NC(=O)[C@@H]2CCCN2C1=O (H-DCLGFMRKCIPDNDKCCRPNLVCSRTHKWCKYRF-NH2; disulfide 2-17, 9-23, 16-30)	> 5 µM
CC[C@H](C)[C@@H]1NC(=O)[C@@H]2CSSC[C@@H]3NC(=O)[C@H](C(C)C)NC(=O)[C@H](CC(C)C)NC(=O)[C@H](CC(N)=O)NC(=O)[C@@H]4CCCN4C(=O)[C@H](CCCNC(=N)N)NC(=O)[C@H](CSSC[C@H](NC(=O)[C@@H](N)CC(=O)O)C(=O)N[C@@H](CC(C)C)C(=O)NCC(=O)N[C@@H](Cc4ccccc4)C(=O)N[C@@H](CCSC)C(=O)N[C@@H](CCCNC(=N)N)C(=O)N[C@@H](CCCCN)C(=O)N2)NC(=O)[C@H](CSSC[C@@H](C(=O)N[C@@H](CCCCN)C(=O)N[C@@H](Cc2ccc(O)cc2)C(=O)N[C@H](C(=O)N[C@@H](Cc2ccccc2)C(N)=O)C(C)C)NC(=O)[C@H](Cc2c[nH]c4ccccc24)NC(=O)[C@H](CCCCN)NC(=O)[C@H](Cc2cnc[nH]2)NC(=O)[C@H]([C@@H](C)O)NC(=O)[C@H](CCCNC(=N)N)NC(=O)[C@H](CO)NC3=O)NC(=O)[C@H](CCCCN)NC(=O)[C@H](CC(=O)O)NC(=O)[C@H](CC(N)=O)NC(=O)[C@H](CCCNC(=N)N)NC(=O)[C@@H]2CCCN2C1=O (H-DCLGFMRKCIPRNDKCCRPNLVCSRTHKWCKYVF-NH2; disulfide 2-17, 9-23, 16-30)	> 4.8 µM
CC[C@H](C)[C@@H]1NC(=O)[C@@H]2CSSC[C@@H]3NC(=O)[C@H](C(C)C)NC(=O)[C@H](CC(C)C)NC(=O)[C@H](CC(N)=O)NC(=O)[C@@H]4CCCN4C(=O)[C@H](CCCNC(=N)N)NC(=O)[C@H](CSSC[C@H](NC(=O)[C@@H](N)CC(=O)O)C(=O)N[C@@H](CC(C)C)C(=O)NCC(=O)N[C@@H](Cc4ccccc4)C(=O)N[C@@H](Cc4cccc5ccccc45)C(=O)N[C@@H](CCCNC(=N)N)C(=O)N[C@@H](CCCCN)C(=O)N2)NC(=O)[C@H](CSSC[C@@H](C(=O)N[C@@H](CCCCN)C(=O)N[C@@H](Cc2ccc(O)cc2)C(=O)N[C@H](C(=O)N[C@@H](Cc2ccccc2)C(N)=O)C(C)C)NC(=O)[C@H](Cc2c[nH]c4ccccc24)NC(=O)[C@H](CCCCN)NC(=O)[C@H](Cc2cnc[nH]2)NC(=O)[C@H]([C@@H](C)O)NC(=O)[C@H](CCCNC(=N)N)NC(=O)[C@H](CO)NC3=O)NC(=O)[C@H](CCCCN)NC(=O)[C@H](CC(=O)O)NC(=O)[C@H](CC(N)=O)NC(=O)[C@H](CC(=O)O)NC(=O)[C@@H]2CCCN2C1=O	2.3 µM
CC[C@H](C)[C@@H]1NC(=O)[C@@H]2CSSC[C@@H]3NC(=O)[C@H](C(C)C)NC(=O)[C@H](CC(C)C)NC(=O)[C@H](CC(N)=O)NC(=O)[C@@H]4CCCN4C(=O)[C@H](CCCNC(=N)N)NC(=O)[C@H](CSSC[C@H](NC(=O)[C@@H](N)CC(=O)O)C(=O)N[C@@H](CC(C)C)C(=O)NCC(=O)N[C@@H](Cc4ccccc4)C(=O)N[C@@H](CCSC)C(=O)N[C@@H](CCCNC(=N)N)C(=O)N[C@@H](CCCCN)C(=O)N2)NC(=O)[C@H](CSSC[C@@H](C(=O)N[C@@H](CCCCN)C(=O)N[C@@H](Cc2ccc(O)cc2)C(=O)N[C@H](C(=O)N[C@@H](Cc2ccccc2)C(=O)N[C@@H](CCC(=O)O)C(N)=O)C(C)C)NC(=O)[C@H](Cc2c[nH]c4ccccc24)NC(=O)[C@H](CCCCN)NC(=O)[C@H](Cc2c[nH]cn2)NC(=O)[C@H]([C@@H](C)O)NC(=O)[C@H](CCCNC(=N)N)NC(=O)[C@H](CO)NC3=O)NC(=O)[C@H](CCCCN)NC(=O)[C@H](CC(=O)O)NC(=O)[C@H](CC(N)=O)NC(=O)[C@H](CC(=O)O)NC(=O)[C@@H]2CCCN2C1=O	> 5 µM
CC[C@H](C)[C@@H]1NC(=O)[C@@H]2CSSC[C@@H]3NC(=O)[C@H](C(C)C)NC(=O)[C@H](CC(C)C)NC(=O)[C@H](CC(N)=O)NC(=O)[C@@H]4CCCN4C(=O)[C@H](CCCNC(=N)N)NC(=O)[C@H](CSSC[C@H](NC(=O)[C@@H](N)CC(=O)O)C(=O)N[C@@H](CC(C)C)C(=O)NCC(=O)N[C@@H](Cc4ccccc4)C(=O)N[C@@H](CCSC)C(=O)N[C@@H](CCCNC(=N)N)C(=O)N[C@@H](CCCCN)C(=O)N2)NC(=O)[C@H](CSSC[C@@H](C(=O)N[C@@H](CCCCN)C(=O)N[C@@H](Cc2ccc(O)cc2)C(=O)N[C@H](C(=O)N[C@@H](Cc2ccccc2)C(N)=O)C(C)C)NC(=O)[C@H](Cc2c[nH]c4ccccc24)NC(=O)[C@H](CCCCN)NC(=O)[C@H](Cc2cnc[nH]2)NC(=O)[C@H]([C@@H](C)O)NC(=O)[C@H](CCCNC(=N)N)NC(=O)[C@H](CO)NC3=O)NC(=O)[C@H](CCCCN)NC(=O)[C@H](CC(=O)O)NC(=O)[C@H](CC(N)=O)NC(=O)[C@H](CCCCN)NC(=O)[C@@H]2CCCN2C1=O (H-DCLGFMRKCIPKNDKCCRPNLVCSRTHKWCKYVF-NH2; disulfide 2-17, 9-23, 16-30)	> 4.7 µM
CC[C@H](C)[C@@H]1NC(=O)[C@@H]2CSSC[C@@H]3NC(=O)[C@H](C(C)C)NC(=O)[C@H](CC(C)C)NC(=O)[C@H](CC(N)=O)NC(=O)[C@@H]4CCCN4C(=O)[C@H](CCCNC(=N)N)NC(=O)[C@H](CSSC[C@H](NC(=O)[C@H](CC(=O)O)NC(=O)[C@@H](N)CCCNC(=N)N)C(=O)N[C@@H](CC(C)C)C(=O)NCC(=O)N[C@@H](Cc4ccccc4)C(=O)N[C@@H](CCSC)C(=O)N[C@@H](CCCNC(=N)N)C(=O)N[C@@H](CCCCN)C(=O)N2)NC(=O)[C@H](CSSC[C@@H](C(=O)N[C@@H](CCCCN)C(=O)N[C@@H](Cc2ccc(O)cc2)C(=O)N[C@H](C(=O)N[C@@H](Cc2ccccc2)C(N)=O)C(C)C)NC(=O)[C@H](Cc2c[nH]c4ccccc24)NC(=O)[C@H](CCCCN)NC(=O)[C@H](Cc2cnc[nH]2)NC(=O)[C@H]([C@@H](C)O)NC(=O)[C@H](CCCNC(=N)N)NC(=O)[C@H](CO)NC3=O)NC(=O)[C@H](CCCCN)NC(=O)[C@H](CC(=O)O)NC(=O)[C@H](CC(N)=O)NC(=O)[C@H](CC(=O)O)NC(=O)[C@@H]2CCCN2C1=O	> 5 µM
CC[C@H](C)[C@@H]1NC(=O)[C@@H]2CSSC[C@@H]3NC(=O)[C@H](C(C)C)NC(=O)[C@H](CC(C)C)NC(=O)[C@H](CC(N)=O)NC(=O)[C@@H]4CCCN4C(=O)[C@H](CCCNC(=N)N)NC(=O)[C@H](CSSC[C@H](NC(=O)[C@@H](N)CC(=O)O)C(=O)N[C@@H](CC(C)C)C(=O)NCC(=O)N[C@@H](Cc4ccccc4)C(=O)N[C@@H](CCSC)C(=O)N[C@@H](CCCNC(=N)N)C(=O)N[C@@H](CCCCN)C(=O)N2)NC(=O)[C@H](CSSC[C@@H](C(=O)N[C@@H](CCCCN)C(=O)N[C@@H](Cc2ccc(O)cc2)C(=O)N[C@H](C(=O)N[C@@H](Cc2ccccc2)C(N)=O)C(C)C)NC(=O)[C@H](Cc2c[nH]c4ccccc24)NC(=O)[C@H](CCC(=O)O)NC(=O)[C@H](Cc2cnc[nH]2)NC(=O)[C@H]([C@@H](C)O)NC(=O)[C@H](CCCNC(=N)N)NC(=O)[C@H](CO)NC3=O)NC(=O)[C@H](CCCCN)NC(=O)[C@H](CC(=O)O)NC(=O)[C@H](CC(N)=O)NC(=O)[C@H](CC(=O)O)NC(=O)[C@@H]2CCCN2C1=O (H-DCLGFMRKCIPDNDKCCRPNLVCSRTHEWCKYVF-NH2; disulfide 2-17, 9-23, 16-30)	> 5 µM

From ChEMBL document CHEMBL3797186, “Single Residue Substitutions That Confer Voltage-Gated Sodium Ion Channel Subtype Selectivity in the NaV1.7 Inhibitory Peptide GpTx-1” (J Med Chem, 2016)
